Changes are numbered by the printed parent chain. One block for each compound: values may come before it. Residues, ends and D or L forms follow the SMILES beside them. *: point of attachment. FITC = O=C1OC2(c3ccc(O)cc3Oc3cc(O)ccc32)c2ccc(NC(=S)*)cc21; Ahx = NCCCCCC(=O)O
Assays:
[1] = test system: glucagon-like peptide 1 receptor (GLP-1R); settings: cited from earlier work
[2] = test system: glucagon-like peptide 1 receptor (GLP-1R); settings: cited from earlier work; remark: listed apart in the source
[3] = test system: CTR; settings: cited from earlier work
[4] = target: T1, Glycan-free CTR.38–141 WT (CTR ECD; E. coli) (Homo sapiens, UniProt P30988); experiment: FP saturation binding, glycan-free CTR.38–141 WT; settings: glycan-free vs Endo H-treated WT
T1 sequence (P30988 38-141): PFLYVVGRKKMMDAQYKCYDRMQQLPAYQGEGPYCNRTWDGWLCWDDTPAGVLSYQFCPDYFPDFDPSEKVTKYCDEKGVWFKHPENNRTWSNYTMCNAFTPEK

[5] = target: T2, CTR.38–141 N130D (CTR ECD; HEK293S GnTI^−, Endo H) (Homo sapiens, UniProt P30988, N130D); experiment: FP saturation binding, CTR.38–141 N130D, Endo H; settings: N130D vs Endo H-treated WT
T2 sequence (P30988 38-141 N130D): T1 sequence (P30988 38-141) with N93D

[6] = test system: IL-7 receptor α unit (IL-7Rα) ectodomain; settings: cited from earlier work
[7] = test system: PTH type 1 receptor (PTH1R); settings: cited from earlier work
[8] = target: T3, RAMP1-CTR.34–141 N130D (Homo sapiens, UniProt O60894+P30988, N130D/fusion); experiment: FP saturation binding, RAMP1-CTR.34–141 N130D; settings: Figure S8D; no enzyme; 10 nM probe, pH 7.4; mean ± SEM, N = 3
T3 sequence (P30988 34-141 N130D): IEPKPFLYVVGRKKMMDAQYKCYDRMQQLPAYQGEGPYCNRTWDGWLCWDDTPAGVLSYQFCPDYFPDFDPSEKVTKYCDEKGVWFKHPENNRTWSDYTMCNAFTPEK

[9] = target: RAMP1-CTR.34–141 WT (PNGase F) (Homo sapiens, UniProt O60894+P30988, N125D/N130D/N73D); experiment: FP saturation binding, RAMP1-CTR.34–141 WT, PNGase F; settings: Figure S8D, 10 nM probe, pH 7.4, N = 3
Outline: (§1)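 RAMP1-CTR ECD fusion WT was expressed in HEK293S GnTI cells, TEV-cleaved to remove MBP, then purified by IMAC/SEC. FP saturation binding at room temperature used 10 nM FITC-peptide probe and titrated receptor. Buffer: HEPES pH 7.4 with BSA, maltose, EDTA, Tween 20. Duplicates, pKD by nonlinear fit.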

[10] = target: T4, RAMP1-CTR.34–141 WT (inactive PNGase F) (Homo sapiens, UniProt O60894+P30988, fusion); experiment: FP saturation binding, RAMP1-CTR.34–141 WT, inactive PNGase F; settings: Figure S8D, 10 nM probe, pH 7.4, mean ± SEM, N = 3
T4 sequence (P30988 34-141): T3 sequence (P30988 34-141 N130D) with D97N
Outline: as §1

[11] = test system: CTR ECD; settings: isolated ECD; cited from earlier work
[12] = test system: Pituitary adenylate cyclase activating polypeptide (PACAP) type I (PAC1) receptor; settings: tunicamycin treatment, binding capacity not altered; cited from earlier work

Compound: GLP-1: GLP-1, ligand of glucagon-like peptide 1 receptor
signaling potency, double mutation of two N-glycosylation sites [1]: significantly reduced GLP-1 affinity and signaling potency
affinity, double mutation of two N-glycosylation sites [2]: significantly reduced GLP-1 affinity

Compound: salmon calcitonin
affinity vs human calcitonin [3]: higher affinity than human calcitonin

affinity decrease [4]: over 5 fold
affinity decrease [5]: over 5 fold
Compound: C[C@@H](O)[C@H](NC(=O)[C@H](CC(N)=O)NC(=O)[C@@H](NC(=O)[C@H](CCCNC(=N)N)NC(=O)[C@@H]1CCCN1C(=O)[C@H](Cc1ccc(O)cc1)NC(=S)Nc1ccc2c(c1)C(=O)OC21c2ccc(O)cc2Oc2cc(O)ccc21)[C@@H](C)O)C(=O)NCC(=O)N[C@@H](CO)C(=O)NCC(=O)N[C@H](C(=O)N1CCC[C@H]1C(N)=O)[C@@H](C)O [FITC-sCT(22–32)] ({FITC}-YPRTNTGSGTP-NH2)

Compound: IL-7: IL-7, ligand of IL-7 receptor α unit
association rate with N-glycosylated receptor [6]: accelerated association rate
effect of N-glycosylation on binding affinity [6]: significantly increased IL-7 binding affinity

Compound: PTH: PTH, ligand of PTH type 1 receptor
binding affinity, N161D mutation ([7]; N161D mutation of PTH1R): did not change the binding affinity for PTH
binding affinity after tunicamycin ([7]; human PTH1R expressed in mammalian cells, tunicamycin treatment): no changes in PTH binding affinity

pKD [8]: 5.12 ± 0.07
pKD [9]: < 5.0
pKD [10]: 6.01 ± 0.03
Compound: CC(C)C[C@H](NC(=O)[C@H](CCCNC(=N)N)NC(=O)[C@@H](NC(=O)[C@H](CC(C)C)NC(=O)[C@H](Cc1ccccc1)NC(=O)[C@H](CC(N)=O)NC(=O)[C@H](C)NC(=O)CCCCCNC(=S)Nc1ccc2c(c1)C(=O)OC21c2ccc(O)cc2Oc2cc(O)ccc21)C(C)C)C(=O)N[C@@H](CCC(N)=O)C(=O)N[C@H](C(=O)N[C@@H](Cc1ccc(O)cc1)C(=O)N1CCC[C@H]1C(=O)N[C@@H](CCCNC(=N)N)C(=O)N[C@H](C(=O)N[C@@H](CC(N)=O)C(=O)N[C@H](C(=O)NCC(=O)N[C@@H](C)C(=O)N[C@@H](CC(N)=O)C(=O)N[C@H](C(=O)N[C@@H](Cc1ccc(O)cc1)C(N)=O)[C@@H](C)O)C(C)C)[C@@H](C)O)[C@@H](C)O [FITC-AC413(6–25)] ({FITC-Ahx}-ANFLVRLQTYPRTNVGANTY-NH2; N-terminus and C-terminus assumed)

Compound: calcitonin
binding affinity enhancement by CTR N-glycosylation [11]: ~ 10 fold

Compound: PACAP-27
affinity decrease by tunicamycin [12]: 30 fold
